Data: ChEMBL document CHEMBL1159100, “Synthesis and antibacterial activity of benzyl-[3-(benzylamino-methyl)-cyclohexylmethyl]-amine derivatives” (Bioorg Med Chem Lett, 2010)
Values after ≈ are worked out from the molar mass of the structure shown.

Legend:
Escherichia coli = assay: Antimicrobial activity against Escherichia coli after 24 hrs by microdilution assay; type: functional
Summary of the method: (§1)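 NCCLS broth microdilution, final 100 µL. Bacteria grown in standard media to exponential phase. Compounds in 5% DMSO serially diluted; ~2–5 × 10^5 cells per well, 37 °C, 24 h, shaking 200 rpm. Growth read spectrophotometrically; percent survival relative to a drug-free 5% DMSO growth control; medium-only sterility control. MIC derived from survival data.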

Pseudomonas aeruginosa = assay: Antimicrobial activity against Pseudomonas aeruginosa after 24 hrs by microdilution assay; type: functional; summary of the method: as §1
Staphylococcus aureus = assay: Antimicrobial activity against Staphylococcus aureus after 24 hrs by microdilution assay; type: functional; summary of the method: as §1
[1] = test system: Staphylococcus epidermidis; assay: Antimicrobial activity against Staphylococcus epidermidis after 24 hrs by microdilution assay; type: functional; summary of the method: as §1
[2] = Toxicity in human RBC up to 512 ug/ml; type: cell-based; details: erythrocyte
Summary of the method: (§2)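 Fresh human erythrocytes, 4% v/v in 35 mM phosphate buffer with 150 mM NaCl, incubated with test sample 1 h at 37 °C. After centrifugation, supernatant absorbance read at 414 nm. 0.1% Triton X-100 lysis taken as 100% hemolysis. Tested at concentrations up to 512 µg/mL.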

[3] = Toxicity in human RBC assessed as hemolytic activity at 512 ug/ml; type: cell-based, Erythrocyte; details: red blood cells (RBC), read-out: Activity; summary of the method: as §2

Cc1cccc(CNCC2CCCC(CNCc3cccc(C)c3)C2)c1 (configuration not stated)
MIC (Escherichia coli): > 250 µg/mL | MIC (Pseudomonas aeruginosa): 1 µg/mL (≈ 2.85 µM) | MIC (Staphylococcus aureus): > 250 µg/mL | MIC [1]: 1 µg/mL (≈ 2.85 µM) | Activity [2]: Non-toxic

Cc1ccc(CNCC2CCCC(CNCc3ccc(C)cc3)C2)cc1 (configuration not stated)
MIC (Escherichia coli): > 250 µg/mL | MIC (Pseudomonas aeruginosa): 0.5 µg/mL (≈ 1.43 µM) | MIC (Staphylococcus aureus): > 250 µg/mL | MIC [1]: 1 µg/mL (≈ 2.85 µM) | Activity [2]: Non-toxic

CC(C)(C)c1ccc(CNCC2CCCC(CNCc3ccc(C(C)(C)C)cc3)C2)cc1 (configuration not stated)
MIC (Escherichia coli): 0.002 µg/mL (≈ 0.0046 µM) | MIC (Pseudomonas aeruginosa): 0.004 µg/mL (≈ 0.0092 µM) | MIC (Staphylococcus aureus): 0.016 µg/mL (≈ 0.0368 µM) | MIC [1]: 0.008 µg/mL (≈ 0.0184 µM) | hemolysis at 512 ug/ml [3]: 4%

Cc1ccc(CNCC2CCCC(CNCc3ccc(C)c(C)c3)C2)cc1C (configuration not stated)
MIC (Escherichia coli): > 250 µg/mL | MIC (Pseudomonas aeruginosa): 0.125 µg/mL (≈ 0.33 µM) | MIC (Staphylococcus aureus): > 250 µg/mL | MIC [1]: > 250 µg/mL | Activity [2]: Non-toxic

Cc1ccc(CNCC2CCCC(CNCc3ccc(C)cc3C)C2)c(C)c1 (configuration not stated)
MIC (Escherichia coli): > 250 µg/mL | MIC (Pseudomonas aeruginosa): > 250 µg/mL | MIC (Staphylococcus aureus): > 250 µg/mL | MIC [1]: > 250 µg/mL

Cc1cc(C)cc(CNCC2CCCC(CNCc3cc(C)cc(C)c3)C2)c1 (configuration not stated)
MIC (Escherichia coli): > 250 µg/mL | MIC (Pseudomonas aeruginosa): 1 µg/mL (≈ 2.64 µM) | MIC (Staphylococcus aureus): > 250 µg/mL | MIC [1]: 0.25 µg/mL (≈ 0.66 µM) | Activity [2]: Non-toxic

Cc1ccc(C)c(CNCC2CCCC(CNCc3cc(C)ccc3C)C2)c1 (configuration not stated)
MIC (Escherichia coli): > 250 µg/mL | MIC (Pseudomonas aeruginosa): > 250 µg/mL | MIC (Staphylococcus aureus): > 250 µg/mL | MIC [1]: > 250 µg/mL

Fc1cccc(CNCC2CCCC(CNCc3cccc(F)c3)C2)c1 (configuration not stated)
MIC (Escherichia coli): > 250 µg/mL | MIC (Pseudomonas aeruginosa): > 250 µg/mL | MIC (Staphylococcus aureus): > 250 µg/mL | MIC [1]: > 250 µg/mL

Cc1ccccc1CNCC1CCCC(CNCc2ccccc2C)C1 (configuration not stated)
MIC (Escherichia coli): > 250 µg/mL | MIC (Pseudomonas aeruginosa): > 250 µg/mL | MIC (Staphylococcus aureus): > 250 µg/mL | MIC [1]: > 250 µg/mL | Activity [2]: Non-toxic

Brc1cccc(CNCC2CCCC(CNCc3cccc(Br)c3)C2)c1 (configuration not stated)
MIC (Escherichia coli): > 250 µg/mL | MIC (Pseudomonas aeruginosa): 0.125 µg/mL (≈ 0.26 µM) | MIC (Staphylococcus aureus): > 250 µg/mL | MIC [1]: 0.125 µg/mL (≈ 0.26 µM) | Activity [2]: Non-toxic

O=[N+]([O-])c1cccc(CNCC2CCCC(CNCc3cccc([N+](=O)[O-])c3)C2)c1 (configuration not stated)
MIC (Escherichia coli): > 250 µg/mL | MIC (Pseudomonas aeruginosa): > 250 µg/mL | MIC (Staphylococcus aureus): 0.02 µg/mL (≈ 0.0485 µM) | MIC [1]: > 250 µg/mL

CCc1ccc(CNCC2CCCC(CNCc3ccc(CC)cc3)C2)cc1 (configuration not stated)
MIC (Escherichia coli): > 250 µg/mL | MIC (Pseudomonas aeruginosa): 0.125 µg/mL (≈ 0.33 µM) | MIC (Staphylococcus aureus): > 250 µg/mL | MIC [1]: 0.25 µg/mL (≈ 0.66 µM) | hemolysis at 512 ug/ml [3]: 0.5%

Clc1cccc(Cl)c1CNCC1CCCC(CNCc2c(Cl)cccc2Cl)C1 (configuration not stated)
MIC (Escherichia coli): > 250 µg/mL | MIC (Pseudomonas aeruginosa): > 250 µg/mL | MIC (Staphylococcus aureus): > 250 µg/mL | MIC [1]: > 250 µg/mL | Activity [2]: Non-toxic

CCCCc1ccc(CNCC2CCCC(CNCc3ccc(CCCC)cc3)C2)cc1 (configuration not stated)
MIC (Escherichia coli): 0.016 µg/mL (≈ 0.0368 µM) | MIC (Pseudomonas aeruginosa): 0.002 µg/mL (≈ 0.0046 µM) | MIC (Staphylococcus aureus): 0.004 µg/mL (≈ 0.0092 µM) | MIC [1]: 0.004 µg/mL (≈ 0.0092 µM) | hemolysis at 512 ug/ml [3]: 4%

CN(C)[C@@H]1C(O)=C(C(N)=O)C(=O)[C@@]2(O)C(O)=C3C(=O)c4c(O)cccc4[C@@](C)(O)[C@H]3C[C@@H]12 [TETRACYCLINE]
MIC (Escherichia coli): 0.001 µg/mL (≈ 0.00225 µM) | MIC (Staphylococcus aureus): 0.01 µg/mL (≈ 0.0225 µM) | MIC [1]: 0.02 µg/mL (≈ 0.045 µM)

c1ccc(CNCC2CCCC(CNCc3ccccc3)C2)cc1 (configuration not stated)
MIC (Escherichia coli): > 250 µg/mL | MIC (Pseudomonas aeruginosa): > 250 µg/mL | MIC (Staphylococcus aureus): > 250 µg/mL | MIC [1]: > 250 µg/mL

Clc1cccc(CNCC2CCCC(CNCc3cccc(Cl)c3)C2)c1 (configuration not stated)
MIC (Escherichia coli): > 250 µg/mL | MIC (Pseudomonas aeruginosa): 0.125 µg/mL (≈ 0.319 µM) | MIC (Staphylococcus aureus): > 250 µg/mL | MIC [1]: 0.25 µg/mL (≈ 0.639 µM) | Activity [2]: Non-toxic

Brc1ccc(CNCC2CCCC(CNCc3ccc(Br)cc3)C2)cc1 (configuration not stated)
MIC (Escherichia coli): > 250 µg/mL | MIC (Pseudomonas aeruginosa): 0.032 µg/mL (≈ 0.0666 µM) | MIC (Staphylococcus aureus): > 250 µg/mL | MIC [1]: 0.125 µg/mL (≈ 0.26 µM) | Activity [2]: Non-toxic

CCCc1ccc(CNCC2CCCC(CNCc3ccc(CCC)cc3)C2)cc1 (configuration not stated)
MIC (Escherichia coli): 0.016 µg/mL (≈ 0.0393 µM) | MIC (Pseudomonas aeruginosa): 0.016 µg/mL (≈ 0.0393 µM) | MIC (Staphylococcus aureus): > 250 µg/mL | MIC [1]: 0.016 µg/mL (≈ 0.0393 µM) | hemolysis at 512 ug/ml [3]: 4%

Fc1ccc(CNCC2CCCC(CNCc3ccc(F)cc3)C2)cc1 (configuration not stated)
MIC (Escherichia coli): > 250 µg/mL | MIC (Pseudomonas aeruginosa): > 250 µg/mL | MIC (Staphylococcus aureus): > 250 µg/mL | MIC [1]: > 250 µg/mL

Clc1ccc(CNCC2CCCC(CNCc3ccc(Cl)cc3)C2)cc1 (configuration not stated)
MIC (Escherichia coli): > 250 µg/mL | MIC (Pseudomonas aeruginosa): 0.032 µg/mL (≈ 0.0818 µM) | MIC (Staphylococcus aureus): 0.025 µg/mL (≈ 0.0639 µM) | MIC [1]: 0.065 µg/mL (≈ 0.166 µM) | Activity [2]: Non-toxic

CC(C)c1ccc(CNCC2CCCC(CNCc3ccc(C(C)C)cc3)C2)cc1 (configuration not stated)
MIC (Escherichia coli): > 250 µg/mL | MIC (Pseudomonas aeruginosa): 0.125 µg/mL (≈ 0.307 µM) | MIC (Staphylococcus aureus): > 250 µg/mL | MIC [1]: 0.125 µg/mL (≈ 0.307 µM) | hemolysis at 512 ug/ml [3]: 4%
